Screening results deposited in PubChem BioAssay by several laboratories.
Compounds with a hit are over-represented: about 1.7% of the library has one in this group of screens.
Tb MetRS inh: Trypanosoma brucei MetRS inhibition | purified T. brucei MetRS, ATP depletion, Kinase-Glo luminescence | inhibition, % at 11.9 µM | actives 0.4% (n = 360,000) | AID 624268;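 active = inhibition above a per-plate cutoff of the control wells' mean inhibition plus 3 SD, cut at about 5.5% in these data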;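 note: 0% = DMSO wells median and 100% = median of wells with control inhibitor compound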
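System: purified T. brucei MetRS enzyme / Detection: Kinase-Glo luciferase luminescence reporting remaining unconsumed ATP / Medium: HEPES buffer with MgCl2, KCl, DTT, spermine, BSA, pyrophosphatase / Replication: singlicate, one well per compound / Evaluation: percent inhibition relative to median high and low control wells / Schedule: 2 h aminoacylation at 25 °C after 15 min preincubation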
IDE cell activ: IDE (human) activation, cell-based; actives 0.073% (n = 340,000); AID 493087; P14735; HEK cells, FAbeta-B cleavage, fluorescence polarization; 0% vehicle, 100% cell-free pure enzyme wells; activation, % at 5.96 µM;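 active = activation above the mean of all tested compounds plus 3 SD, set per screening campaign, cut at about 17% in these data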
HNF4A DNA FP: change in binding of human HNF4 alpha to DNA. P41235. HNF4a-FITC DNA binding, fluorescence polarization, 1 h. AID 1224865. activity change, % at 10 µM. actives 0.3% (n = 360,000); in the data active = activity change above about 30%, passing the limit was not always enough
CSN deneddyl inh: blocks human CSN-mediated cullin deneddylation | Q92905 | Purified CSN, SCF-Nedd8-OG deneddylation, fluorescence polarization | inhibition, % at 12.5 µM | actives 0.38% (n = 360,000);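 active = pattern-corrected inhibition above about 35%, with an unprinted fluorescence ratio check between 0.5 and 1.5, limit read from the data, passing the limit was not always enough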;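 note: 0% = enzyme with substrate and 100% = substrate without enzyme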
Target sequence (Q92905 whole entry, looked up, one chain of several): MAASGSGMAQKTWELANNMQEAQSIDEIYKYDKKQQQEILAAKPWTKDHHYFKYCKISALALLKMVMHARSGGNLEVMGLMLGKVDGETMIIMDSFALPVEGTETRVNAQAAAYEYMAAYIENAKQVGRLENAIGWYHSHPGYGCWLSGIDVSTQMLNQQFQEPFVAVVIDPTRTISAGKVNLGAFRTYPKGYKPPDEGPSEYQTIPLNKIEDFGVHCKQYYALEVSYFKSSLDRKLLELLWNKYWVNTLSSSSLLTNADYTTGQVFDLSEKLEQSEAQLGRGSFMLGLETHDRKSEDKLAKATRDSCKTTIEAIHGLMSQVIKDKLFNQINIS
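Material: purified human Csn5 enzyme expressed in HEK293T cells / Medium: Tris buffer pH 7.5, NaCl, DTT, Tween-20, trehalose, ovalbumin / Compound dosing: 12.5 µM single point / Schedule: 90 min incubation of compound, enzyme and substrate at room temperature / Signal: fluorescence polarization of the substrate / Control set: no-enzyme wells high, enzyme-with-substrate wells low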
IDE cell inh: inhibitors of human insulin-degrading enzyme in cells | actives 0.41% (n = 320,000) | HEK cells, FAbetaB cleavage, fluorescence polarization | P14735 | inhibition, % at 5.59 µM;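 active = percent inhibition above the average of all tested compounds plus 3 SD, set per screening campaign, cut at about 16% in these data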;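 note: IDE supplied by intact live HEK cells; FP after avidin binding of uncleaved biotin substrate so inhibition keeps polarization high; 0% = DMSO wells and 100% = 60 µM reference IDE inhibitor Ii1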
TPT1 inh: inhibitors of Candida albicans tRNA 2'-phosphotransferase TPT1. recombinant caTPT1, FP RNA substrate dephosphorylation. inhibition, % at 5 µM. actives 0.81% (n = 300,000). AID 1962;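 active = inhibition above the mean of all tested compounds plus 3 SD, set per screening campaign, cut at about 24% in these data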;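 note: plate controls were DMSO alone for no effect and ferristatin control at 100 nM for full effect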
Tb MetRS conf: Trypanosoma brucei MetRS inhibition confirmed; AID 624412; shares compounds with Tb MetRS inh; T. brucei MetRS enzyme, luminescence (ATP depletion); inhibition, % at 11.9 µM; actives 93% (n = 1,400); in the data active = inhibition above about 7%
Jurkat cytotox: kills Jurkat cells in T. brucei MetRS counterscreen; shares compounds with Tb MetRS inh; Jurkat cells viability, ATP luminescence; inhibition, % at 8.3 µM; actives 12% (n = 1,400); AID 624413; in the data active = inhibition above about 15%;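 note: 0% = vehicle and 100% = reference inhibitor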
TbMetRS FP orth: T. brucei MetRS inhibition, orthogonal assay; shares compounds with Tb MetRS inh; purified T. brucei MetRS, fluorescence polarization; inhibition, % at 11.9 µM; actives 44% (n = 1,400); in the data active = inhibition above about 17%;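 note: 0% = vehicle wells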
* = called active by the depositor; . = not tested or not shown.

SMILES | Tb MetRS inh | IDE cell activ | HNF4A DNA FP | CSN deneddyl inh | IDE cell inh | TPT1 inh | Tb MetRS conf | Jurkat cytotox | TbMetRS FP orth
Cc1ccc(NC(=O)c2ccc(-n3cncn3)c([N+](=O)[O-])c2)cc1 | 27* | -2 | -1 | 2 | 2 | 3 | 46* | 0 | 15
O=C(Nc1ccc(S(=O)(=O)N2CCCCC2)cc1)c1ccccc1Cl | -1 | -2 | -1 | -6 | -2 | -8 | . | . | .
CC(=O)C1CCC2C3CCC4=CC(=O)C=CC4(C)C3C(=O)CC12C (stereo not given) | 0 | -6 | 1 | -2 | . | . | . | . | .
N/N=C(/Cc1nc2ccccc2[nH]1)c1ccc([N+](=O)[O-])cc1 | 6.0* | 1 | 0 | -10 | 4 | 2 | 88* | 0 | 66*
O=C(NCc1nc2ccccc2[nH]1)C1=C[C@H](C2CCCCC2)C[C@H](OCCCCO)O1 | 59* | 2 | 2 | 0 | 0 | 2 | 75* | 7 | 53*
CN(C)C(CNc1ncnc2sccc12)c1ccccc1 (stereo not given) | 8.0* | 5 | -2 | -6 | -2 | 0 | 1 | -4 | -1
CC(C)C(NC(=O)c1ccc(Cl)cc1Cl)C(=O)NCCc1ccccn1 (stereo not given) | 0 | -1 | 7 | -2 | . | . | . | . | .
O=C(CSc1nc2ncc(Cl)cc2[nH]1)Nc1cccc(F)c1 | 21* | -5 | 2 | 3 | -1 | -1 | 47* | 2 | 23*
CCOc1ccc(NC(=O)CSc2nc(=O)n(CCCN3CCOCC3)c3c2CCC3)cc1 | 0 | 4 | 4 | -1 | 2 | 1 | . | . | .
N=c1oc2ccc(Br)cc2cc1C(=O)NCc1ccc(F)cc1 | 0 | -2 | -1 | 6 | 0 | 1 | . | . | .
N#CC1=C(N)Oc2cc(O)c(C=Nc3ccccc3)cc2C1c1ccccc1 (stereo not given) | 0 | 5 | 4 | -1 | 6 | 3 | . | . | .
COc1ccc2[nH]c(=O)c(CN(C(=O)NC3CCCCC3)C3CCCCC3)cc2c1 | 7.0* | 6 | -1 | 0 | -1 | -1 | 37* | 18* | 16
CCN1C(=O)C2(SC(NC(C)=O)=NN2C(C)=O)c2cc(C)ccc21 (stereo not given) | 0 | -2 | 1 | 3 | 9 | -1 | . | . | .
CCc1ccccc1OCC(=O)Nc1cccc(S(=O)(=O)NC2=NCCCCC2)c1 | 20* | -1 | 5 | -4 | -3 | . | 40* | 4 | 18*
CCOC(=O)C1CCCN(C2=NC(=O)/C(=C/c3ccc(OC)c(OC)c3)S2)C1 (stereo not given) | 0 | -1 | 2 | -4 | 4 | -2 | . | . | .
O=C(NC(=S)NNC(=O)c1cnccn1)c1ccc(Cl)cc1 | 5.9* | 6 | -1 | -1 | 4 | -4 | 2 | 6 | -5
COc1ccc2c3c([nH]c2c1)C1CC2C(CC(O)C(OC)C2CO)CN1CC3 (stereo not given) | 1 | 2 | 12 | -3 | 1 | -2 | . | . | .
Cc1[nH]c2ccc(C(=O)O)cc2c1C | 0 | -4 | 6 | -1 | 0 | 3 | . | . | .
Cc1ccc(NC(=O)C(C)c2cccc(C(=O)c3ccccc3)c2)cc1O (stereo not given) | 84* | -4 | -2 | -7 | 5 | -3 | 99* | 33* | 78*
Cc1ccc(C(=O)OCC(=O)N(C)c2ccccc2)c(C)c1 | 0 | -1 | 1 | 0 | 9 | -4 | . | . | .
O=C(NCc1nc2ccccc2[nH]1)C1=C[C@H](c2ccccc2)C[C@H](OCc2ccc(CO)cc2)O1 | 31* | 5 | -5 | 1 | -1 | 1 | 75* | 1 | 38*
Nc1cc2nc[nH]c2cc1N | 6.3* | 0 | 6 | -2 | . | . | 10* | -7 | 4
O=C(Nc1ccc(Cl)cc1)c1ccc(-n2cncn2)c([N+](=O)[O-])c1 | 42* | 0 | -2 | -2 | 2 | -2 | 62* | 9 | 33*
Cn1cc(S(=O)(=O)N2CCOCC2)cc1C(=O)NCc1ccc(Cl)cc1 | 36* | -4 | 0 | -1 | 0 | -1 | 51* | -2 | 28*
c1ccc2[nH]c(CSc3nc4ccccc4s3)nc2c1 | 8.1* | 0 | 1 | 1 | 5 | 2 | 20* | 7 | 6
SMILES | Tb MetRS inh | IDE cell activ | HNF4A DNA FP | CSN deneddyl inh | IDE cell inh | TPT1 inh | Tb MetRS conf | Jurkat cytotox | TbMetRS FP orth
COc1cccc(C(=O)NCc2ccco2)c1 | 1 | -1 | -2 | 4 | 6 | -1 | . | . | .
Cc1cc(NS(=O)(=O)c2ccc(Nc3nc(-c4ccc(C)c(C)c4)cs3)cc2)no1 | 2 | 1 | 3 | 3 | -1 | 0 | . | . | .
OCC1(CCOc2ccccc2)CCN(Cc2nc3ccc(F)cc3[nH]2)CC1 | 7.5* | -4 | 0 | 5 | 3 | 3 | 21* | 2 | 0
C/C(=N\NC(=O)c1cccc(S(=O)(=O)N2CCOCC2)c1)c1ccc(OCC(=O)N(C)C)cc1 | 0 | 4 | -1 | -1 | 3 | -3 | . | . | .
Cn1c(CN2CCCC(C(=O)c3ccc4c(c3)OCO4)C2)nc2ccccc21 (stereo not given) | 6.4* | -2 | 2 | -3 | -2 | -3 | 12* | -1 | 1
O=C(CSc1nc2ccccc2[nH]1)NCc1ccc(F)cc1 | 7.7* | 4 | 2 | -12 | -1 | 3 | 13* | 3 | -1
CN[C@@H](C)C(=O)NC[C@H]1O[C@@H](n2cnc3c(N)ncnc32)[C@H](O)[C@@H]1O | 0 | 2 | 4 | -8 | . | . | . | . | .
CC(=O)Nc1ccc(CN2CCCC(C(=O)c3ccc(C(F)(F)F)cc3)C2)cc1 (stereo not given) | 0 | 3 | 2 | -4 | -1 | 2 | . | . | .
CCOC(=O)C1=CCN(S(=O)(=O)c2ccc(C)cc2)C1c1cccs1 (stereo not given) | 0 | . | 0 | 3 | . | . | . | . | .
O=C(CNC(=O)c1ccc2c(c1)OCO2)N/N=C(Br)/C=C/c1ccccc1 | 35* | -8 | -1 | 1 | 5 | 21 | 52* | 29* | 42*
CCCn1nc(C(=O)Nc2cccc(S(=O)(=O)N(C)c3ccccc3)c2)c2ccccc2c1=O | -1 | 3 | -1 | 4 | 4 | . | . | . | .
COc1cccc(C(=O)COc2cccc(NC(=O)c3cccc([N+](=O)[O-])c3)c2)c1 | 0 | 1 | -2 | -4 | 3 | 1 | . | . | .
Cc1[nH]c2ccccc2c1C(=O)C(=O)N1CCCc2ccccc21 | 2 | 4 | 3 | 2 | -1 | 2 | . | . | .
O=C(COc1ccc(Cl)cc1Cl)NN1C(=O)/C(=C\c2ccc(Cl)cc2)SC1=S | 0 | -4 | -2 | 1 | 0 | 1 | . | . | .
Cn1cnc(S(=O)(=O)Nc2ccc(OC(F)(F)F)cc2)c1 | -1 | 2 | 3 | 0 | 6 | 0 | . | . | .
Cc1ccnc(NCc2ccc(Br)cc2)c1 | 6.0* | 4 | -1 | 1 | -5 | 4 | 15* | -1 | 6
